Consider 2 molecules from ChEMBL document CHEMBL1123708, “Resolved cis- and trans-2-amino-5-methoxy-1-methyltetralins: central dopamine receptor agonists and antagonists” (1987).

Assay [1] relates to Rattus norvegicus. Put plainly: Locomotory activity was determined in reserpine pretreated rats at a dose of 3.2 umol/kg by subcutaneous administration. Value is the accumulation counts/30 min. It counts as functional. In outline: (§1)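 Rats were given reserpine 5 mg/kg sc 18 h beforehand, then test drug sc immediately before the activity session. Motor activity was recorded by photocells in motility meters as accumulated counts over 30 min, mean ± SEM, n = 3-4. Gross behaviour was watched for signs of stimulation. Reserpine-only controls were included.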

Assay [2] concerns Rattus norvegicus. Put plainly: Locomotory activity was determined in non pretreated rats at a dose of 3.2 umol/kg by subcutaneous administration. The format is functional. A digest of the protocol: (§2)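 Untreated rats received test drug sc 5 min before a 30-min session in photocell motility meters, with accumulated counts recorded. Activity is expressed as percent of saline controls, mean ± SEM, n = 3-5. Gross behaviour was observed through a semitransparent mirror. Differences from saline controls were assessed by Student's t test.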

Assay [3] concerns Rattus norvegicus. Description: Locomotory activity was determined in non pretreated rats at a dose of 0.32 umol/kg by subcutaneous administration. It counts as functional. In outline: as §2
Assay [4] concerns Rattus norvegicus. Put plainly: In vivo DOPA accumulation in reserpine pretreated rat striatum system by subcutaneous administration. The format is functional. The note with it: sc. A digest of the protocol: (§3)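 Rats received reserpine (5 mg/kg sc) 18 h, test drug sc 60 min and NSD 1015 (100 mg/kg ip) 30 min before death, with saline controls. Limbic or striatal DOPA was measured. Dose for half-maximal decrease was estimated from 4-7-dose curves (n = 3-5), minimal level as % of control.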

Assay [5] concerns Rattus norvegicus. Description: In vivo DOPA accumulation in reserpine pretreated rat limbic system by subcutaneous administration. The note with it: sc. It counts as functional. A digest of the protocol: as §3
The subject of assay [6] is Rattus norvegicus. Put plainly: Locomotory activity was determined in non pretreated rats at a dose of 52 umol/kg by subcutaneous administration; I denotes inactive. The format is functional. A digest of the protocol: as §2
The subject of assay [7] is Rattus norvegicus. Put plainly: In vivo DOPA accumulation in non pretreated rat limbic system by subcutaneous administration; I denotes inactive. It counts as functional, organism-based. In outline: (§4)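 Rats without pretreatment received test drug sc 65 min and NSD 1015 (100 mg/kg ip) 30 min before death, with saline controls. DOPA was measured in limbic or striatal tissue. Dose for half-maximal change was estimated from 4-5-dose curves (n = 3-5), maximal level as % of control.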

For assay [8], the target named is T1, Dopamine receptor (Rattus norvegicus) (UniProt P25115+P19020+P30729+P18901+P61169). The note with it: 45 uM.
Assay [9] deals with Rattus norvegicus. Put plainly: In vivo DOPA accumulation in non pretreated rat striatum system by subcutaneous administration; I denotes inactive. The format is functional, organism-based. In outline:
as §4

Assay [10] concerns Rattus norvegicus. Description: Locomotory activity was determined in non pretreated rats at a dose of 3.2 umol/kg by subcutaneous administration; I denotes inactive. It counts as functional, organism-based. A digest of the protocol: as §2
Assay [11] deals with Rattus norvegicus. Description: Locomotory activity was determined in reserpine pretreated rats at a dose of 204 umol/kg by subcutaneous administration. Value is the accumulation counts/30 min. It counts as functional. A digest of the protocol:
as §1

Assay [12] deals with T1, Dopamine receptor (Rattus norvegicus). The note with it: 22 uM.
Assay [13] has as its system Rattus norvegicus. Description: Change in rectal temperature induced by DiPr-5,6-ADTN at a dose of 45 umol/kg of compound by subcutaneous administration. It counts as functional. In outline: (§5)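 Rats received DiPr-5,6-ADTN (0.25 μmol/kg sc) 100 min and test compound sc 40 min before death. Rectal temperature change (°C) was recorded between 60 and 100 min after DiPr-5,6-ADTN. Values are mean ± SEM, n = 4, with Student's t test vs DiPr-5,6-ADTN alone.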

Assay [14] concerns Rattus norvegicus. Put plainly: Change in rectal temperature induced by DiPr-5,6-ADTN at a dose of 22 umol/kg of compound by subcutaneous administration. The format is functional. In outline: as §5

Activity calls are given as the source filed them. The rule behind the calls is not given here.

Usually ED50 stands for the midpoint of the dose-response relation.

In the case of `CN1CCc2cccc3c2[C@H]1Cc1ccc(O)c(O)c1-3` [APOMORPHINE], the Activity in the assay on Rattus norvegicus [1] worked out at 366 counts/30 min; in the assay on Rattus norvegicus [2], 277%; in the assay on Rattus norvegicus [3], 52%. For the same molecule, the ED50 with Rattus norvegicus [4] turned out to be 0.044 µmol/kg; in the assay with Rattus norvegicus [5], 0.041 µmol/kg.

In the case of `CCCN(CCC)[C@H]1CCc2c(OC)cccc2[C@H]1C`, the outcome with Rattus norvegicus [6] and with Rattus norvegicus [10] was inactive. Further, the ED50 entry in the assay with Rattus norvegicus [7] and in the assay on Rattus norvegicus [9] was “inactive” throughout. The Binding was found to be 94% in assay [8] and 106% in assay [12]. Further, the Activity in the assay on Rattus norvegicus [11] stood at 8 counts/30 min. Also, the figures for the ED50 with Rattus norvegicus [4] and in the assay with Rattus norvegicus [5] were 5.8 µmol/kg and 5.5 µmol/kg, respectively. Also, the figures for the Body temp change with Rattus norvegicus [13] and in the assay with Rattus norvegicus [14] were 0.5 °C and 0.12 °C, respectively.
